The record followed here is ChEMBL document CHEMBL4680101, “Discovery and Optimization of Allosteric Inhibitors of Mutant Isocitrate Dehydrogenase 1 (R132H IDH1) Displaying Activity in Human Acute Myeloid Leukemia Cells” (J Med Chem, 2016).

In test [1] the target is Isocitrate dehydrogenase [NADP] cytoplasmic (Homo sapiens, UniProt O75874). The test can be described thus: Inhibition of wild type IDH1 (unknown origin) using alpha-ketoglutarate and NADPH incubated for 30 mins by fluorescence based assay.
Isocitrate dehydrogenase [NADP] cytoplasmic (Homo sapiens, UniProt O75874), sequence (O75874 whole entry): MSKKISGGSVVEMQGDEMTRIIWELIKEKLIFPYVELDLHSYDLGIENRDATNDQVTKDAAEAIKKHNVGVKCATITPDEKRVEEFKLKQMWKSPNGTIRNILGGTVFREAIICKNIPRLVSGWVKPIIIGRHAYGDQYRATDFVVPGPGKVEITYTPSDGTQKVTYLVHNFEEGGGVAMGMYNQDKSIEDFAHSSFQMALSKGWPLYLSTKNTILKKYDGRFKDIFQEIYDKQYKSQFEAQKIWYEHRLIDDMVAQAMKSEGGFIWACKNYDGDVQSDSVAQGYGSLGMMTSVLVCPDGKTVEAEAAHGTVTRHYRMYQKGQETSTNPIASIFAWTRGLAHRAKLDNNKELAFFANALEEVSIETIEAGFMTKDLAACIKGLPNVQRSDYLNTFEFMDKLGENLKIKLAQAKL
Test [2] concerns the target T1, Isocitrate dehydrogenase [NADP] cytoplasmic (Homo sapiens, UniProt O75874, R132H). Briefly: Inhibition of IDH1 R132H mutant (unknown origin) using alpha-ketoglutarate and NADPH incubated for 60 mins by fluorescence based assay.
For test [3], the target named is T1, Isocitrate dehydrogenase [NADP] cytoplasmic. Briefly: Allosteric inhibition of IDH1 R132H mutant (unknown origin) expressed in HEK293T cells assessed as reduction in 2-HG production incubated for 48 hrs by LC-MS/MS analysis. It is filed as cell-based. The method, boiled down:
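HEK293T cells reverse-transfected with pcDNA3.1 IDH1 R132H (Lipofectamine 2000), 6 h at 37 °C in 1% FBS plating medium, then assay medium. Compound added in DMSO (0.15% final), 48 h at 37 °C. Medium 2-HG quantified by HILIC LC-MS/MS with D3-2-HG internal standard, normalised to Hoechst nuclear count. Mean of two biological replicates.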

The subject of the next test is HeLa. Briefly: Cytotoxicity in human HeLa cells. It is filed as cell-based.

Several values for one entry are separate records, joined by “and”; a condition that tells them apart may be missing. Identical values can stand only once. Activity calls are given as the source filed them. The rule behind the calls is not given here. Bounds are passed on as bounds.

T1 sequence (O75874 2-414 R132H limits assumed): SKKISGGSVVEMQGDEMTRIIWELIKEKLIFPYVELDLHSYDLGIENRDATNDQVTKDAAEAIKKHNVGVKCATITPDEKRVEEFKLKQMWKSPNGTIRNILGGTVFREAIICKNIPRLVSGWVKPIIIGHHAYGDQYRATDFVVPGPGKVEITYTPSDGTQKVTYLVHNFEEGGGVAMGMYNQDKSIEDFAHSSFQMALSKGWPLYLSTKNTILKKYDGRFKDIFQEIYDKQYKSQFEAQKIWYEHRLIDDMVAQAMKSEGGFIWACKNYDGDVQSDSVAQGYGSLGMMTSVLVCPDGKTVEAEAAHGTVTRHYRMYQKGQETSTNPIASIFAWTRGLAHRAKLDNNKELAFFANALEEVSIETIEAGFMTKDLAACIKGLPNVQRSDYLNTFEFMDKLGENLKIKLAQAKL

`CC(C)CCSc1nc(N2C[C@@H]3[C@H](C2)[C@H]3C(=O)O)ccc1C(=O)NC1C2CC3CC1CC(O)(C3)C2` (some centres undefined): in test [1], the inhibition entry is “inactive”. The concentration for half-maximal inhibition (IC50) – broadly, the point on the concentration scale where inhibition reaches its midpoint – in test [2] is 1.63 µM and 1.4 µM. Consider `CC(C)CCSc1nc(N2CCC[C@@H](CC(=O)O)C2)ccc1C(=O)NC1C2CC3CC1CC(O)(C3)C2` (some centres undefined), for which, in test [1], the inhibition result was “inactive”. Further, the IC50 in test [2] is 10.1 µM and 7.6 µM. For `CC(C)CCOc1nc(N2CCC[C@@H](CC(=O)O)C2)ccc1C(=O)NC1C2CC3CC1CC(O)(C3)C2` (some centres undefined), the figures for the IC50 (in test [3]; in the test with HeLa; in test [2]) were 8.5 µM, over 30 µM and 1.3 µM, respectively. On to `O=C(NC1C2CC3CC1CC(O)(C3)C2)c1ccc(N2C[C@@H]3[C@H](C2)[C@H]3C(=O)O)nc1SC1CCCC1` (some centres undefined), for which the inhibition result in test [1] was “inactive”. In test [2], the IC50 was 3 µM and 1.6 µM.

Regarding `COc1nc(N2CCC[C@@H](CC(=O)O)C2)ccc1C(=O)NC1CCCCC1`, the half-maximal inhibitory concentration (IC50) in test [3] was over 30 µM; in the test on HeLa, over 30 µM; in test [2] it was over 50 µM. Regarding `O=C(O)C[C@H]1CCN(c2ccc(C(=O)NC3C4CC5CC3CC(O)(C5)C4)c(SC3CCCCC3)n2)C1` (some centres undefined), in test [1], the inhibition entry was “inactive”. Further, the IC50 in test [2] is 2.3 µM and 2.2 µM. Take `CC(C)CCOc1nc(N2C[C@@H]3[C@H](C2)[C@H]3C(=O)O)ccc1C(=O)NCc1cccc(Cl)c1`: the IC50 in test [2] came out at 6.5 µM. On the same count and under the same terms, the result for `CC(C)CCOc1nc(N2CC[C@H](CC(=O)O)C2)ccc1C(=O)NC1C2CC3CC1CC(O)(C3)C2` (some centres undefined) reads 1.2 µM; that for `CC(C)=CCOc1nc(N2CCC[C@@H](CC(=O)O)C2)ccc1C(=O)NC1CCCCC1`, 14 µM; that for `Cc1ccccc1COc1nc(N2CCC[C@@H](CC(=O)O)C2)ccc1C(=O)NC1CCCCC1`, 4.5 µM. Same read-out and setting: the result for `CC(C)CCOc1nc(N2C[C@@H]3[C@H](C2)[C@H]3C(=O)O)ccc1C(=O)Nc1cccc(C(N)=O)c1` reads 6 µM; that for `CCC(C)(C)Oc1nc(N2CCC[C@@H](CC(=O)O)C2)ccc1C(=O)NC1CCCCC1`, 14 µM. On the same count and under the same terms, next, `CC(C)CCOc1nc(N2C[C@@H]3[C@H](C2)[C@H]3C(=O)O)ccc1C(=O)NCc1cccnc1`: 5.6 µM; `O=C(O)C[C@@H]1CCCN(c2ccc(C(=O)NC3CCCCC3)c(OC3CCCC3)n2)C1`: 12 µM; `CC(C)CCOc1nc(N2C[C@@H]3[C@H](C2)[C@H]3C(=O)O)ccc1C(=O)NCc1ccccc1`: 9.4 µM. `CC(C)CCOc1nc(N2C[C@@H]3[C@H](C2)[C@H]3C(=O)O)ccc1C(=O)N[C@@H](C)c1ccccc1` displayed an IC50 in test [2] of 4.4 µM. In test [2], `CCC(C)Oc1nc(N2CCC[C@@H](CC(=O)O)C2)ccc1C(=O)NC1CCCCC1` (some centres undefined) registered an IC50 of over 50 µM.

`O=C(O)C[C@@H]1CCCN(c2ccc(C(=O)NC3CCCCC3)c(NCc3ccccc3)n2)C1` yielded an IC50 in test [2] of over 50 µM. On to `O=C(O)C[C@@H]1CCCN(c2ccc(C(=O)NC3CCCCC3)c(OCc3ccccc3F)n2)C1`, for which the IC50 in test [3] was 16 µM; with HeLa it was over 30 µM; in test [2] it was 5.6 µM. `O=C(O)C[C@@H]1CCCN(c2ccc(C(=O)NC3CCCCC3)c(OCC3CCC3)n2)C1` had an IC50 in test [2] of 20 µM. In the case of `Cc1cccc(COc2nc(N3CCC[C@@H](CC(=O)O)C3)ccc2C(=O)NC2CCCCC2)c1`, it took 4.6 µM to reach half-maximal inhibition in test [2] (IC50). Still for that read-out and setting: the result for `O=C(O)C[C@@H]1CCCN(c2ccc(C(=O)NC3CCCCC3)c(OCCC3CC3)n2)C1` reads 8 µM; that for `CC(C)CCOc1nc(N2C[C@@H]3[C@H](C2)[C@H]3C(=O)O)ccc1C(=O)NC(C)C1C2CC3CC1CC(O)(C3)C2` (some centres undefined), 0.23 µM. `CC(C)CCOc1nc(N2C[C@@H]3[C@H](C2)[C@H]3C(=O)O)ccc1NS(=O)(=O)C1CCCCC1`: it took 8.6 µM to reach half-maximal inhibition in test [2] (IC50). Still for that read-out and setting: the result for `CC(C)CCOc1nc(N2C[C@@H]3[C@H](C2)[C@H]3C(=O)O)ccc1C(=O)NCc1cccc(O)c1` reads 6.3 µM.

`CC(C)CCOc1nc(N2C[C@@H]3[C@H](C2)[C@H]3C(=O)O)ccc1C(=O)NCc1ccc(O)cc1` gave an IC50 in test [2] of 6.6 µM.

In turn, `CC(C)CCOc1nc(N2C[C@@H]3[C@H](C2)[C@H]3C(=O)O)ccc1C(=O)NC1C2CC3CC(C2)CC1C3` (some centres undefined) had a concentration for half-maximal inhibition (IC50) in test [2] of over 50 µM. Same read-out and setting: next, `CC(C)CCNc1nc(N2CCC[C@@H](CC(=O)O)C2)ccc1C(=O)NC1CCCCC1`: over 50 µM. As to `CC(C)CCOc1nc(N2C[C@@H]3[C@H](C2)[C@H]3C(=O)O)ccc1NC(=O)NC1CCCCC1`, the 50% inhibitory concentration (IC50) in test [2] was over 50 µM.
